Active and inactive are the calls of the source. The calls are words filed in the database; no cut-off is given here.
Tests used:
[1] = Antiproliferative activity against human HCT8 cells assessed as inhibition of cell proliferation after 72 hrs by MTT assay; type: functional, cell-based; settings: HCT-8, 72 h
Procedure, shortened: (§1)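 Cells (1.0 × 10^4/well) grown overnight in DMEM with 10% FBS. Treated in triplicate with eight concentrations ([…]) of compound from DMSO stock, final DMSO <0.4%, for 72 h. MTT added for the last 4 h, formazan dissolved in DMSO, read at 570 nm. Inhibition = (Acontrol−Atreated)/Acontrol. IC50 given as mean ± SD of three independent experiments.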

[2] = Antiproliferative activity against 5-FU resistant human HCT8 cells assessed as inhibition of cell proliferation after 72 hrs by MTT assay; type: functional, cell-based; settings: HCT-8, 72 h; procedure, shortened: as §1
[3] = Antiproliferative activity against human CCD-841-CoN cells assessed as inhibition of cell proliferation after 72 hrs by MTT assay; type: cell-based; procedure, shortened: as §1
[4] = system: HCT-8; test: Induction of apoptosis in human HCT8 cells assessed as viable cells level at 0.25 uM incubated for 24 hrs by FITC-Annexin-V and propidium iodide staining based flow cytometry (reference value: 92%); type: functional
[5] = system: HCT-8; test: Induction of apoptosis in human HCT8 cells assessed as early apoptotic cells level at 0.25 uM incubated for 24 hrs by FITC-Annexin-V and propidium iodide staining based flow cytometry (reference value: 1.21%); type: functional
[6] = system: HCT-8; test: Induction of apoptosis in human HCT8 cells assessed as late apoptotic cells level at 0.25 uM incubated for 24 hrs by FITC-Annexin-V and propidium iodide staining based flow cytometry (reference value: 4.23%); type: functional
[7] = system: HCT-8; test: Induction of apoptosis in human HCT8 cells assessed as necrotic cells level at 0.25 uM incubated for 24 hrs by FITC-Annexin-V and propidium iodide staining based flow cytometry (reference value: 2.58%); type: functional
[8] = system: HCT-8; test: Induction of apoptosis in human HCT8 cells assessed as viable cells level at 0.5 uM incubated for 24 hrs by FITC-Annexin-V and propidium iodide staining based flow cytometry (reference value: 92%); type: functional
[9] = system: HCT-8; test: Induction of apoptosis in human HCT8 cells assessed as early apoptotic cells level at 0.5 uM incubated for 24 hrs by FITC-Annexin-V and propidium iodide staining based flow cytometry (reference value: 1.21%); type: functional
[10] = system: HCT-8; test: Induction of apoptosis in human HCT8 cells assessed as late apoptotic cells level at 0.5 uM incubated for 24 hrs by FITC-Annexin-V and propidium iodide staining based flow cytometry (reference value: 4.23%); type: functional
[11] = system: HCT-8; test: Induction of apoptosis in human HCT8 cells assessed as necrotic cells level at 0.5 uM incubated for 24 hrs by FITC-Annexin-V and propidium iodide staining based flow cytometry (reference value: 2.58%); type: functional
[12] = system: HCT-8; test: Induction of apoptosis in human HCT8 cells assessed as viable cells level at 1 uM incubated for 24 hrs by FITC-Annexin-V and propidium iodide staining based flow cytometry (reference value: 92%); type: functional
[13] = system: HCT-8; test: Induction of apoptosis in human HCT8 cells assessed as early apoptotic cells level at 1 uM incubated for 24 hrs by FITC-Annexin-V and propidium iodide staining based flow cytometry (reference value: 1.21%); type: functional
[14] = system: HCT-8; test: Induction of apoptosis in human HCT8 cells assessed as late apoptotic cells level at 1 uM incubated for 24 hrs by FITC-Annexin-V and propidium iodide staining based flow cytometry (reference value: 4.23%); type: functional
[15] = system: HCT-8; test: Induction of apoptosis in human HCT8 cells assessed as necrotic cells level at 1 uM incubated for 24 hrs by FITC-Annexin-V and propidium iodide staining based flow cytometry (reference value: 2.58%); type: functional
[16] = system: HCT-8; test: Induction of apoptosis in FU-resistant human HCT8 cells assessed as viable cells level at 0.25 uM incubated for 24 hrs by FITC-Annexin-V and propidium iodide staining based flow cytometry (reference value: 90%); type: functional
[17] = system: HCT-8; test: Induction of apoptosis in FU-resistant human HCT8 cells assessed as early apoptotic cells level at 0.25 uM incubated for 24 hrs by FITC-Annexin-V and propidium iodide staining based flow cytometry (reference value: 2.07%); type: functional
[18] = system: HCT-8; test: Induction of apoptosis in FU-resistant human HCT8 cells assessed as late apoptotic cells level at 0.25 uM incubated for 24 hrs by FITC-Annexin-V and propidium iodide staining based flow cytometry (reference value: 0.95%); type: functional
[19] = system: HCT-8; test: Induction of apoptosis in FU-resistant human HCT8 cells assessed as necrotic cells level at 0.25 uM incubated for 24 hrs by FITC-Annexin-V and propidium iodide staining based flow cytometry (reference value: 0.958%); type: functional
[20] = system: HCT-8; test: Induction of apoptosis in FU-resistant human HCT8 cells assessed as viable cells level at 0.5 uM incubated for 24 hrs by FITC-Annexin-V and propidium iodide staining based flow cytometry (reference value: 90%); type: functional
[21] = system: HCT-8; test: Induction of apoptosis in FU-resistant human HCT8 cells assessed as early apoptotic cells level at 0.5 uM incubated for 24 hrs by FITC-Annexin-V and propidium iodide staining based flow cytometry (reference value: 2.07%); type: functional
[22] = system: HCT-8; test: Induction of apoptosis in FU-resistant human HCT8 cells assessed as late apoptotic cells level at 0.5 uM incubated for 24 hrs by FITC-Annexin-V and propidium iodide staining based flow cytometry (reference value: 0.95%); type: functional
[23] = system: HCT-8; test: Induction of apoptosis in FU-resistant human HCT8 cells assessed as necrotic cells level at 0.5 uM incubated for 24 hrs by FITC-Annexin-V and propidium iodide staining based flow cytometry (reference value: 0.958%); type: functional
[24] = system: HCT-8; test: Induction of apoptosis in FU-resistant human HCT8 cells assessed as viable cells level at 1 uM incubated for 24 hrs by FITC-Annexin-V and propidium iodide staining based flow cytometry (reference value: 90%); type: functional
[25] = system: HCT-8; test: Induction of apoptosis in FU-resistant human HCT8 cells assessed as early apoptotic cells level at 1 uM incubated for 24 hrs by FITC-Annexin-V and propidium iodide staining based flow cytometry (reference value: 2.07%); type: functional
[26] = system: HCT-8; test: Induction of apoptosis in FU-resistant human HCT8 cells assessed as late apoptotic cells level at 1 uM incubated for 24 hrs by FITC-Annexin-V and propidium iodide staining based flow cytometry (reference value: 0.95%); type: functional
[27] = system: HCT-8; test: Induction of apoptosis in FU-resistant human HCT8 cells assessed as necrotic cells level at 1 uM incubated for 24 hrs by FITC-Annexin-V and propidium iodide staining based flow cytometry (reference value: 0.958%); type: functional
[28] = system: HCT-8; test: Inhibition of HIF-1alpha protein expression in FU-resistant human HCT8 cells at 1 uM incubated for 24 hrs by Western blotting method; type: functional, cell-based
Procedure, shortened: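 Cells (1 x 10^6) grown 24 h in 6 cm dishes, then exposed in duplicate for 24 h to 0.25, 0.5 or 1 µM compound, with or without PTIO. Lysates (20 µg/lane) were run on 7.5% SDS-PAGE, blotted to PVDF and blocked in 5% milk. HRP secondaries with ECL detection; bands quantified by densitometry against β-actin or GAPDH. Three separate experiments, mean ± SD.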

Structure (SMILES)	IC50 [1] [nM]	IC50 [2] [nM]	IC50 [3] [nM]	Activity [4] [%]	Activity [5] [%]	Activity [6] [%]	Activity [7] [%]	Activity [8] [%]	Activity [9] [%]	Activity [10] [%]	Activity [11] [%]	Activity [12] [%]	Activity [13] [%]	Activity [14] [%]	Activity [15] [%]	Activity [16] [%]	Activity [17] [%]	Activity [18] [%]	Activity [19] [%]	Activity [20] [%]	further results
CC1(C)CC[C@]2(C(=O)NCC(=O)OCC#CCOc3no[n+]([O-])c3S(=O)(=O)c3ccccc3)CC[C@]3(C)[C@H](C(=O)C=C4[C@@]5(C)C=C(C#N)C(=O)C(C)(C)[C@@H]5CC[C@]43C)[C@@H]2C1	294	232	1280	74	3.92	10.3	2.31	62.8	5.34	24.7	4.1	67.1	9.51	39	3.58	70.8	5.44	21.4	2.53	49.8	Activity [21]: 7.59%; Activity [22]: 34.6%; Activity [23]: 7.65%; Activity [24]: 34.3%; Activity [25]: 13.5%; Activity [26]: 44.9%; Activity [27]: 7.36%
COC(=O)[C@]12CCC(C)(C)C[C@H]1[C@H]1C(=O)C=C3[C@@]4(C)C=C(C#N)C(=O)C(C)(C)[C@@H]4CC[C@@]3(C)[C@]1(C)CC2 [BARDOXOLONE METHYL]	399	363	316	79.5	3.78	14	2.13	65.1	6.8	18.7	3.18	57.5	9.42	29.8	3.31	71.1	5.15	20.5	3.2	64.2	Activity [21]: 6.01%; Activity [22]: 28.1%; Activity [23]: 1.73%; Activity [24]: 51.2%; Activity [25]: 10.9%; Activity [26]: 36%; Activity [27]: 1.52%; inhibition [28]: Active
